Test results as given in ChEMBL document CHEMBL4251566 (Eur J Med Chem, 2018).

Tests used:
[1] = biological target: T1, Tyrosine-protein kinase JAK3 (Homo sapiens, UniProt P52333); experiment: Inhibition of recombinant N-terminal GST-tagged human JAK3 (781 to end residues) expressed in baculovirus infected Sf9 insect cells using Poly(4:1 Glu,Tyr) peptide substrate incubated for 60 mins by ADP-Glo luminescence assay
T1 sequence (P52333 whole entry): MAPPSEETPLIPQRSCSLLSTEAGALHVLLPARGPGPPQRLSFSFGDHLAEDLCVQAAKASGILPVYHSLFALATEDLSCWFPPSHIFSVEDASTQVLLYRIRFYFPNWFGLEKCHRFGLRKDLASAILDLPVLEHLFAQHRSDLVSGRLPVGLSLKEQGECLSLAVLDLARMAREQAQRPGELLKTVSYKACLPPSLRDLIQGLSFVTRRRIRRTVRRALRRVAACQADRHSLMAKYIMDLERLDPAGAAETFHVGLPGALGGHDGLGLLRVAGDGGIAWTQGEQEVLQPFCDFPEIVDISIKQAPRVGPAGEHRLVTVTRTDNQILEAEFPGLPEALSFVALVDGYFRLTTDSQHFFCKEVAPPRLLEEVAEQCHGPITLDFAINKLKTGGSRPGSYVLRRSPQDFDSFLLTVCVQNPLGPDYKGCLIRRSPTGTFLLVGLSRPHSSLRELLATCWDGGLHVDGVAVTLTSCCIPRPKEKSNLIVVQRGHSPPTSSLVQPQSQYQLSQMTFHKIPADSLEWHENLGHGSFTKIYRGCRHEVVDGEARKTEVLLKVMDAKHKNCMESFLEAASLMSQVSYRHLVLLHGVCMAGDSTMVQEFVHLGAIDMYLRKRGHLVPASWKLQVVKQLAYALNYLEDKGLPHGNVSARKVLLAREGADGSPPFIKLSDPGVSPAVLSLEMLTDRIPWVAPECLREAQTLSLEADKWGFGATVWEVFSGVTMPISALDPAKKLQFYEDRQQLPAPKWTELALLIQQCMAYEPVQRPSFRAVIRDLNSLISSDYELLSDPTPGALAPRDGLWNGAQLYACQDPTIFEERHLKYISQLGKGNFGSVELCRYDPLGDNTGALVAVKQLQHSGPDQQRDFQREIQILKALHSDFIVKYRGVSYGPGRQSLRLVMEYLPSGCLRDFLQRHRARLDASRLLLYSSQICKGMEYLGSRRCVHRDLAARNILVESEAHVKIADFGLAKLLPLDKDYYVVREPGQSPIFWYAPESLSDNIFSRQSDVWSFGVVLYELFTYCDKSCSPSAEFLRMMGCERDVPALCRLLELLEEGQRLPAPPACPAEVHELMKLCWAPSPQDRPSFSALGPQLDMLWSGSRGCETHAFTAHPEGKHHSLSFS
Summary of the method: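 ADP-Glo luminescent kinase assay. The kinase reaction ran 60 min at room temperature in 1× kinase buffer. ADP-Glo reagent was added to stop the reaction and deplete ATP, followed by 40 min at room temperature. Detection reagent then converted ADP to ATP for a luciferase readout, followed by 30 min at room temperature. Luminescence was integrated over 0.5–1 s, and IC50 came from curve fitting.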

Raji = experiment: Antiproliferative activity against human Raji cells after 72 hrs by CCK-8 assay; type: functional, cell-based
Summary of the method: (§1)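 CCK-8 viability assay. Cells were seeded at 3000/well in RPMI-1640 with 10% FBS at 37 °C, 5% CO2, for 4 h before treatment. Exposure was 72 h at five concentrations (1.25, 5, 10, 20, 40 µM), each in five replicates. Absorbance was read at 450 nm. IC50 came from dose-response curves, as the mean of at least three separate experiments.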

Ramos [2] = experiment: Antiproliferative activity against human Ramos cells after 72 hrs by CCK-8 assay
NAMALVA = experiment: Antiproliferative activity against human NAMALWA cells after 72 hrs by CCK-8 assay; type: functional, cell-based; summary of the method: as §1
[3] = biological target: Tyrosine-protein kinase BTK (Homo sapiens, UniProt Q06187); experiment: Inhibition of recombinant full-length N-terminal His-tagged human BTK expressed in baculovirus infected Sf9 insect cells using Poly(4:1 Glu,Tyr) peptide substrate incubated for 60 mins by ADP-Glo luminescence assay
Ramos [4] = experiment: Induction of apoptosis in human Ramos cells assessed as total apoptosis rate at 10 uM after 72 hrs by Annexin V-FITC/propidium iodide staining based flow cytometry relative to control
PBMC = experiment: Cytotoxicity against human PBMCs assessed as induction of morphological changes at <10 uM after 24 hrs by AO/PI staining-based phase contrast microscopy; type: cell-based
Ramos [5] = experiment: Induction of apoptosis in human Ramos cells assessed as necrotic cells at 10 uM after 72 hrs by Annexin V-FITC/propidium iodide staining based flow cytometry (reference value: 0.7%); type: functional
Ramos [6] = experiment: Induction of apoptosis in human Ramos cells assessed as viable cells at 10 uM after 72 hrs by Annexin V-FITC/propidium iodide staining based flow cytometry (reference value: 98.7%); type: functional; conditions: read-out: Activity
Ramos [7] = experiment: Induction of apoptosis in human Ramos cells assessed as early apoptotic cells at 10 uM after 72 hrs by Annexin V-FITC/propidium iodide staining based flow cytometry (reference value: 0.0%); type: functional
Ramos [8] = experiment: Induction of apoptosis in human Ramos cells assessed as late apoptotic cells at 10 uM after 72 hrs by Annexin V-FITC/propidium iodide staining based flow cytometry (reference value: 0.5%); type: functional

Sequence of Tyrosine-protein kinase BTK (Q06187 whole entry): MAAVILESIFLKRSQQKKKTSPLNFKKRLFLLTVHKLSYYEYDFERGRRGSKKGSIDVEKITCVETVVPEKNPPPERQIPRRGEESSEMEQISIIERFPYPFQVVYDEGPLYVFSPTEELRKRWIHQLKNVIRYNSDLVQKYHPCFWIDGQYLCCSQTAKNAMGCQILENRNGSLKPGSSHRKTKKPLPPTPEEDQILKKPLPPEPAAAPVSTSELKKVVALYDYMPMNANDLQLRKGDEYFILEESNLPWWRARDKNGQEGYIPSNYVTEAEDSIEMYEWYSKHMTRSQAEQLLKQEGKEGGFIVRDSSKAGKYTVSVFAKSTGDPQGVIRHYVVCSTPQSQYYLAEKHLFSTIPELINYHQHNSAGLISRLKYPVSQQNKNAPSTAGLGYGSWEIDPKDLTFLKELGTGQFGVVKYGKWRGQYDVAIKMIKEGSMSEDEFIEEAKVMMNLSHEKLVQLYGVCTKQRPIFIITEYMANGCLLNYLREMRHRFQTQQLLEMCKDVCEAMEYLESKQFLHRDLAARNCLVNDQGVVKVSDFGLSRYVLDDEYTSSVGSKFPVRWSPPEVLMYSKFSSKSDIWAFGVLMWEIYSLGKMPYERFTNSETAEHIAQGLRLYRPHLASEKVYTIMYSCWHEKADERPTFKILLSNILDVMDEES

SMILES | IC50 [1] | IC50 (Raji) | IC50 (Ramos [2]) | IC50 [3] | IC50 (NAMALVA) | Activity (Ramos [4]) | Activity (PBMC) | Activity (Ramos [5]) | viability at 10 µM (Ramos [6]) | Activity (Ramos [7]) | Activity (Ramos [8])
C=CC(=O)Nc1cccc(Nc2nc(Nc3ccc(OCCCN4CCN(CC)CC4)cc3C)ncc2F)c1 | > 0.1 µM | 26 µM | 18.5 µM | 0.09 µM | 26.6 µM | – | – | – | – | – | –
C=CC(=O)N1CCC[C@@H](n2nc(-c3ccc(Oc4ccccc4)cc3)c3c(N)ncnc32)C1 [IBRUTINIB] | – | 20.9 µM | 6.62 µM | – | 10.5 µM | 47.9% | 50% | 0.1% | 52% | 37% | –
C=CC(=O)Nc1cccc(Nc2nc(Nc3ccc(OCCCN4CCOCC4)cc3C)ncc2Cl)c1 | > 0.1 µM | 25.5 µM | 18.7 µM | 0.0893 µM | 28 µM | – | – | – | – | – | –
C=CC(=O)Nc1cccc(Nc2nc(Nc3ccc(OCCCN4CCN(CC)CC4)cc3C)ncc2Cl)c1 | > 0.1 µM | 35.3 µM | 14.4 µM | > 0.1 µM | 35.2 µM | – | – | – | – | – | –
C=CC(=O)Nc1cccc(Nc2nc(Nc3ccc(OCC(=O)N4CCOCC4)c(OC)c3)ncc2Cl)c1 | 0.0216 µM | 22.5 µM | > 40 µM | 0.0105 µM | 17.2 µM | – | – | – | – | – | –
C=CC(=O)Nc1cccc(Nc2nc(Nc3ccc(OCC(=O)N4CCOCC4)c(OC)c3)ncc2F)c1 | 0.0112 µM | 11.2 µM | > 40 µM | 0.0171 µM | 15 µM | – | – | – | – | – | –
C=CC(=O)Nc1cccc(Nc2nc(Nc3ccc(OCCCN4CCOCC4)c(OC)c3)ncc2Cl)c1 | 0.00677 µM | 5.92 µM | 2.49 µM | 0.0313 µM | 14.4 µM | – | – | – | – | – | –
C=CC(=O)Nc1cccc(Nc2nc(Nc3ccc(OCCCN4CCN(C)CC4)cc3C)ncc2Cl)c1 | 0.0911 µM | 25 µM | 22.6 µM | 0.0817 µM | 24.6 µM | – | – | – | – | – | –
C=CC(=O)Nc1cccc(Nc2nc(Nc3ccc(OCCOC)cc3)ncc2F)c1 [SPEBRUTINIB] | 0.0225 µM | 25.3 µM | 14.2 µM | – | 3.42 µM | 41.5% | – | 4.3% | 54.2% | 21.1% | 20.4%

Second part, led by results:

IC50 [1] | IC50 (Raji) | IC50 (Ramos [2]) | IC50 [3] | SMILES | IC50 (NAMALVA) | Activity (Ramos [4]) | Activity (PBMC) | Activity (Ramos [5]) | viability at 10 µM (Ramos [6]) | Activity (Ramos [7]) | Activity (Ramos [8])
0.00139 µM | 5.68 µM | 25.6 µM | 0.001 µM | C=CC(=O)Nc1cccc(Nc2nc(Nc3ccc(OCC(=O)N4CCOCC4)cc3)ncc2Cl)c1 | 4.42 µM | – | – | – | – | – | –
0.00091 µM | 11.4 µM | 5.72 µM | 0.0005 µM | C=CC(=O)Nc1cccc(Nc2nc(Nc3ccc(OCCCN4CCN(CC)CC4)c(Cl)c3)ncc2Cl)c1 | 2.41 µM | – | – | – | – | – | –
0.00106 µM | 22.5 µM | 2 µM | 0.0007 µM | C=CC(=O)Nc1cccc(Nc2nc(Nc3ccc(OCCCN4CCOCC4)c(Cl)c3)ncc2Cl)c1 | 19.4 µM | – | – | – | – | – | –
0.00095 µM | 13.9 µM | 11.3 µM | 0.0007 µM | C=CC(=O)Nc1cccc(Nc2nc(Nc3ccc(OC)c(OCCCN4CCOCC4)c3)ncc2F)c1 | 3.17 µM | – | – | – | – | – | –
0.00069 µM | 3.86 µM | 7.31 µM | 0.0008 µM | C=CC(=O)Nc1cccc(Nc2nc(Nc3ccc(OC)c(OCCCN4CCOCC4)c3)ncc2Cl)c1 | 5.17 µM | – | – | – | – | – | –
